# Assay outcomes as filed in PubChem.
# bovine MsrA act: bovine MsrA enzyme activators, primary screen, biochemical, absorbance, HTS | purified bovine MsrA, absorbance read-out | activation, % at 10.6 µM | hit rate 0.3% among 360,000 | AID 602163, 2012 | Methionine sulfoxide reductase A (Bos taurus); in the data active means activation above about 7.5%
# ASAP1 inh: inhibitors of human ASAP1 ArfGAP activity, primary screen, biochemical, fluorescence polarization. hit rate 0.19% among 360,000. inhibition, % at 16.5 µM. Arf-GAP with SH3 domain, ANK repeat and PH domain-containing protein 1 (Homo sapiens), …. ASAP1-stimulated ARF1 GTP hydrolysis, GDP FP detection. AID 624377, 2012; in the data active means inhibition above about 25%
# Target sequence (Q9ULH1 325-724 limits assumed): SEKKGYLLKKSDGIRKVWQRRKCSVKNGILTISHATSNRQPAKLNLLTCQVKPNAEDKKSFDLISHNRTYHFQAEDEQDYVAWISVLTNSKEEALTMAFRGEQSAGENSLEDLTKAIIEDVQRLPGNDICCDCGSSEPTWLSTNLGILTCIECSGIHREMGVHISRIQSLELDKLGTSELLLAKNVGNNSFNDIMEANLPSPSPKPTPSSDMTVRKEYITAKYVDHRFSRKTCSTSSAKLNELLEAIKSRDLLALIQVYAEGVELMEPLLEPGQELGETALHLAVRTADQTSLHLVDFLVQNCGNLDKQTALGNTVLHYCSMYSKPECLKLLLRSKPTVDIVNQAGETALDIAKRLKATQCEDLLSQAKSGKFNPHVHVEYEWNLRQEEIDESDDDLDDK
# MsrA inh: bovine MsrA enzyme inhibitors, primary screen, biochemical, absorbance, HTS; Methionine sulfoxide reductase A (Bos taurus); inhibition, % at 15.5 µM; purified bovine MsrA, absorbance read-out; hit rate 0.75% among 360,000; AID 651718, 2012
# ARFGAP1 inh: inhibitors of rat ARFGAP1 GAP activity, primary screen, biochemical, fluorescence polarization, GDP tracer; ADP-ribosylation factor GTPase-activating protein 1 (Rattus norvegicus), Q62848; Arfgap1-stimulated ARF1 GTP hydrolysis, GDP FP detection; inhibition, % at 16.5 µM; hit rate 0.26% among 360,000; AID 651572, 2012;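 active means inhibition above a per-plate limit, mean inhibition of low control wells plus 3 SD, cut at about 25% in these data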
# Target sequence (Q62848 1-136 limits assumed): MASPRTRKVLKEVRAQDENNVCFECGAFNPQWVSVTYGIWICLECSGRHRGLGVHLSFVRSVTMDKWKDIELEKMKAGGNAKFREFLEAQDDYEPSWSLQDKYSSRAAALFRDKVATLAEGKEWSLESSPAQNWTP
#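 Repeats: one replicate per compound; assay system: rat Arfgap1 catalytic domain, aa 1-136; times: enzyme reaction 120 min at 25 °C after 20 min preincubation; detection: FP of antibody-bound GDP Alexa 633 tracer, ex 620/em 688 nm; benchmarks: high control wells lacking Arfgap1, low control full reaction with DMSO; reagent: human ARF1(Δ1-17)-GTP substrate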
# MsrA inh confirm: bovine MsrA inhibitors, retest, confirmation, biochemical, absorbance, HTS | AID 651822, 2012 | inhibition, % at 15.5 µM | shares compounds with MsrA inh | purified bovine MsrA, absorbance read-out | hit rate 41% among 2,300;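 further: coupled to thioredoxin reductase with NADPH and selenocystamine and DMSO as substrate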
# Hits are given with their value; i = inactive; nt = no result given; ! = a repeat was not active. Sampled rows, rich in hits. Any-hit rate of the full collection: about 1.4%. Unless noted, no stated cut-off is given here; in the data, active means inhibition above about 4.5%; inactive means the rest.
SMILES,bovine MsrA act,ASAP1 inh,MsrA inh,ARFGAP1 inh,MsrA inh confirm
CC(=O)c1ccc(N2CCN(C(=O)c3ccc4c(c3)OCO4)CC2)cc1,i,i,4.8,i,i
Cc1ccsc1/C=C1\SC(N)=NC1=O,i,i,5.0,i,i
COC(=O)c1ccc(COc2ccccc2/C=C(\C#N)C(=O)Nc2c(C)cccc2C)cc1,i,i,i,i,nt
COc1cc2[nH]c(C(=O)Nc3ccc4c(c3)OCCO4)cc2c(OC)c1OC,i,i,i,i,nt
Cc1ccc(F)cc1CNC(=O)C1CCC(=O)N(CCCN2CCCC2=O)C1 (configuration not stated),i,i,i,i,nt
COc1ccccc1/C=C/C=N/NC(=O)c1ccc(=O)n(C)c1,i,i,8.1,i,6.9
CC(=O)c1ccc2noc(-c3ccc(Cl)cc3)c2c1,i,i,i,i,nt
COCCNC(=O)CN(C(=O)CCC(=O)Nc1ccccn1)c1ccc(C)cc1C,i,i,i,i,nt
O=C(N=Nc1c(O)[nH]c2ccccc12)c1ccccc1NS(=O)(=O)c1cccs1,i,i,4.8,i,i
CCN(CC)c1ccc(/C=N/NC(=O)CC(C)C)cc1,i,i,5.6,i,i
COCCNC(=O)c1cn(C)c2ccc(S(=O)(=O)N3CCCCC3)cc2c1=O,i,i,i,i,nt
NS(=O)(=O)c1ccc(N/N=C/c2cn(-c3ccccc3)nc2-c2cccs2)cc1,i,i,7.0,i,i
Cc1ccc(C2=N/C(=C\N3CCCCC3)C(=O)O2)cc1,i,i,6.1,i,5.9
Cc1ccc(C)c(/C(O)=C2\C(=O)C(=O)N(CCCN3CCOCC3)C2c2cccnc2)c1 (configuration not stated),i,i,16,i,i
O=C(O)c1cccc(N/N=C/c2cn(-c3ccccc3)nc2-c2cccs2)c1,i,i,13,i,7.3
Cn1cc(Cc2ccc(C(=O)N3CCOCC3)cn2)c2ccccc21,i,i,i,i,nt
CCn1ncc([N+](=O)[O-])c1C(=O)Nc1nc2cccc(C)c2s1,i,i,i,i,nt
Nc1ccccc1-c1nc2ccccc2[nH]c1=O,i,i,i,i,nt
COc1ccc(C(C)=O)cc1CSCCC(=O)O,i,i,i,i,nt
COc1ccc(/C=N/N=C/c2ccc(OC)c(OC)c2)cc1OC,i,i,i,i,nt
Cc1ccccc1NC1=C/C(=N\S(=O)(=O)c2ccc(C(=O)O)cc2)c2ccccc2C1=O,i,i,19,i,21
Cn1cc([N+](=O)[O-])c(C(=O)N/N=C/c2ccc3c(c2)OCO3)n1,i,i,4.9,i,i
CC1CN(C(=O)c2ccc(-c3cccc(C(F)(F)F)c3)o2)CC(C)O1 (configuration not stated),i,i,i,i,nt
O=C1NC(=S)N/C1=C\c1ccccc1OCc1ccc(C(=O)O)cc1,i,i,6.4,i,i
C=CCOCCN(C)C1=NS(=O)(=O)c2cc([N+](=O)[O-])ccc21,i,i,14,i,7.2
SMILES,bovine MsrA act,ASAP1 inh,MsrA inh,ARFGAP1 inh,MsrA inh confirm
CNc1ncc(C(=O)c2ccc(F)cc2)s1,i,i,4.7,i,i
O=C(Nc1nnc(-c2ccc(F)cc2)s1)c1ccco1,i,i,i,i,nt
Cc1cccc(/N=C/c2nc(-c3ccccc3Br)oc2O)n1,i,i,i,i,nt
COc1ccc(C2C(C#N)=C(N)Oc3cc(N)ccc32)cc1 (configuration not stated),i,i,i,i,nt
CCOC(=O)Cc1csc(NC(=O)/C=C/c2ccco2)n1,i,i,7.8,i,4.6
Cc1ccc([C@@H]2C[C@H]3[C@@H](CN2S(=O)(=O)c2ccc(C)cc2)C(=O)C[C@@H](c2ccc(Cl)cc2)N3S(=O)(=O)c2ccccc2C)cc1,i,i,i,i,nt
Cn1c(SCC(=O)NCCc2ccccc2)ncc(C(=O)Nc2ccc(F)cc2)c1=O,i,i,i,i,nt
COC(=O)C1=C(C)OC(N)=C(C#N)C1c1ccccc1 (configuration not stated),i,i,i,i,nt
Cc1cccc(-c2nnc(NC(=O)c3ccco3)s2)c1,i,i,4.8,i,i
CC1(C)C(=O)Nc2ccccc2N1C(=O)COC(=O)c1cccnc1Cl,i,i,i,i,nt
COc1ccc(/C=C(\C)C(=O)c2c(C)cc(C)[nH]c2=O)cc1,i,i,i,i,nt
CN1c2ccccc2C(O)=C(C(=S)Nc2ccccc2)S1(=O)=O,i,i,5.3,i,6.1
CC1(C)CC(N2CCCC2)=CC(=[N+]2CCCC2)C1,i,i,5.9,i,i
CCC(=O)OCCNc1cc(Sc2nc3ccccc3[nH]2)c2nonc2c1[N+](=O)[O-],i,i,5.0,i,i
CN1/C(=C\C=O)C(C)(C)c2ccccc21,i,i,6.8,i,6.0
O=C(CCN1C(=O)S/C(=C\c2ccccc2)C1=O)Nc1ccc(O)cc1C(=O)O,i,i,4.8,i,i
CCN(c1ccc(C)cc1)S(=O)(=O)c1nnc(NC(=O)c2ccco2)s1,i,i,i,i,nt
CCn1ncc(S(=O)(=O)Nc2cc(Cl)ccc2C)c1C,i,i,i,i,nt
CN1/C(=C\C(=O)C[n+]2ccc3ccccc3c2)C(C)(C)c2ccccc21,i,i,i,i,nt
CN1c2ccsc2C(O)=C(C(=S)Nc2ccccc2)S1(=O)=O,i,i,i,i,nt
CN1C(=O)C2(c3ccccc31)c1c(oc3ccccc3c1=O)C(=O)N2CCCO (configuration not stated),i,i,i,i,nt
CCN(CC)CCn1c(-c2ccccc2)nc(=S)c2c1CC(C)(C)OC2,i,i,6.3,i,i
O=C(O)c1cccc(Nc2nc(C(F)(F)F)nc3ccccc23)c1,i,i,4.7,i,i
COc1ccc(/C=N\NC(=O)/C(=C\Nc2nccc(C)n2)NC(=O)c2ccccc2)cc1,i,i,8.2,i,7.7
COc1ccc2cc3[n+](cc2c1OC)CCc1cc2c(cc1-3)OCO2,i,i,6.6!,i,5.4
SMILES,bovine MsrA act,ASAP1 inh,MsrA inh,ARFGAP1 inh,MsrA inh confirm
Nc1ccccc1-n1nc2ccc3ccccc3c2n1,i,i,i,i,nt
O=C(NNc1ccccc1C(F)(F)F)c1sccc1Br,i,i,i,i,nt
CC(=O)OC1CC2(C)/C(=N\O)CCC2C2CCc3cc(O)ccc3C12 (configuration not stated),i,i,i,i,nt
Cc1ccc(/C=C(\C#N)C(=O)Nc2c(C)cccc2C)s1,i,i,7.1,i,6.1
CC(Cc1ccccc1)=NNc1ccc([N+](=O)[O-])cc1[N+](=O)[O-],i,i,i,i,nt
CCN(CC)c1ccc(/C=N/NC(=O)c2cccc(S(=O)(=O)N3CCOCC3)c2)c(O)c1,i,i,i,i,nt
